Data set [1] has as its target rCB1 (Rattus norvegicus, UniProt P20272). The experiment in a line: Radioligand binding. As to conditions: for Ki: cis photoisomer (irradiated with 366 nm UV light), rat brain membranes, 0.6 nM [3H]CP55940; for CB1 trans/cis ratio: ratio Ki(trans)/Ki(cis) at CB1.
Data set [2] has as its target hCB2 (Homo sapiens, UniProt P34972). The experiment in a line: Radioligand binding. As to conditions: hCB2-HEK membranes.
The format of data set [3] is physicochemical. As to conditions: for cis form at photostationary state: UV light at 366 nm, quantified by HPLC. Summed up:
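Photostationary states measured by UV/vis spectroscopy in 10 mm path cuvettes. Cis form produced by 366 nm irradiation; trans form by 454 nm blue light. HPLC chromatograms track isomer distribution at each stationary state. Repeated switching cycles check for photofatigue. Thermal stability of the cis form followed over >3 h in buffer pH 7.4 at 37 °C.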

For data set [4], the target named is hCB1 (Homo sapiens, UniProt P21554). It counts as cell-based. Summed up: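 CHO-K1 cells express hCB1 coupled through Gαq16, so receptor activation gives intracellular calcium mobilization. Calcium flux is monitored with calcium-5 fluorescent dye on an automated fluorescence plate reader. Antagonist apparent affinity (Ke) is derived from the functional response.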

Data on 12 compounds can be found in article PMC9016771 (ACS chemical neuroscience, 2021).

Like-named read-outs stand apart in the source and are kept apart here.

Chain of hCB2 (P34972 whole entry): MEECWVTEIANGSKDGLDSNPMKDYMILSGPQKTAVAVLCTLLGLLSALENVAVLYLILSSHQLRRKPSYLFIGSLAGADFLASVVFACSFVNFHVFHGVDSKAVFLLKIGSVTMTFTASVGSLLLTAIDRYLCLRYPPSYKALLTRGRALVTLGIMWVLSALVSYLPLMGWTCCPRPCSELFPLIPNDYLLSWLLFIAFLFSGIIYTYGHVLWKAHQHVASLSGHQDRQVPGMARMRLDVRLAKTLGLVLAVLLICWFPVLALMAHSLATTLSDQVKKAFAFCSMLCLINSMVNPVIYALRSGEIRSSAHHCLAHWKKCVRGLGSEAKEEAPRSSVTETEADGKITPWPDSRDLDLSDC
Chain of rCB1 (P20272 whole entry): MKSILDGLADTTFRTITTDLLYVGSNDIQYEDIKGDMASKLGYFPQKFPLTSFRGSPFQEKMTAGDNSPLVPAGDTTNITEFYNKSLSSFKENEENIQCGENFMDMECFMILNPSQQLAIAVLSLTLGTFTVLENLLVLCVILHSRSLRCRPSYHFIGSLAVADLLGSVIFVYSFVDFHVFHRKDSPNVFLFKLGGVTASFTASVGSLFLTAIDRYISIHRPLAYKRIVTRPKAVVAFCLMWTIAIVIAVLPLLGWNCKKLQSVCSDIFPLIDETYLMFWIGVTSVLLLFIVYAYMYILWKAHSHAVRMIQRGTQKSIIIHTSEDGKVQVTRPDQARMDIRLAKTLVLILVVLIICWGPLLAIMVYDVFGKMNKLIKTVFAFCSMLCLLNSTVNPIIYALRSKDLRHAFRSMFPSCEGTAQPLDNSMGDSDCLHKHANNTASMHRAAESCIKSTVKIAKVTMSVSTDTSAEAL
Chain of hCB1 (P21554 whole entry): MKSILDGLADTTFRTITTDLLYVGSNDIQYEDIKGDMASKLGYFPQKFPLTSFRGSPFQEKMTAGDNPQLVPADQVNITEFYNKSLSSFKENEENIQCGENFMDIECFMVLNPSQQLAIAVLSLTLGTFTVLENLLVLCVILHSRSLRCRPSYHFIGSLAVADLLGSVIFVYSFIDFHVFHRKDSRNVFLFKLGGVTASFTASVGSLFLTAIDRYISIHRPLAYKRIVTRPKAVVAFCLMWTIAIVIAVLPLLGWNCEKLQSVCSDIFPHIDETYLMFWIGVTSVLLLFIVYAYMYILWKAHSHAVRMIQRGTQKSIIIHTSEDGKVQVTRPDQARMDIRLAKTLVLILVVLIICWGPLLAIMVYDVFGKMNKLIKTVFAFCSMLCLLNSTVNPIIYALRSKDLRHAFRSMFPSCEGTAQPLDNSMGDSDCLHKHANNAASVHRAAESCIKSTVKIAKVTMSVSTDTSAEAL

Consider `Cc1c(C(=O)NN2CCCCC2)nn(-c2ccc(Cl)cc2Cl)c1/N=N/c1ccccc1` [9a, 1-(2,4-Dichlorophenyl)-4-methyl-5-[(E)-2-phenyldiazen-1-yl]-N-(piperidin-1-yl)-1H-pyrazole-3-carboxamide], for which the Ki (as a rule, a dissociation constant, usually derived from enzyme kinetics or from competition with a known ligand) in data set [1] (CB1 (Ki ± SD)) came out at 461 ± 337 nM. The CB1 trans/cis ratio in data set [1] amounted to 1.0. The “[3H]CP55950 displ at 10 μM (CB2)” value in data set [2] (cis photoisomer (366 nm)) turned out to be 14%; in data set [2] (trans photoisomer (454 nm)), 51%.

Compound `Cc1c(C(=O)NN2CCCCC2)nn(-c2ccc(Cl)cc2Cl)c1/N=N/c1cccc(Cl)c1Cl` [9b, 1-(2,4-Dichlorophenyl)-4-methyl-5-[(E)-2-(2,3-dichlorophenyl)diazen-1-yl]-N-(piperidin-1-yl)-1H-pyrazole-3-carboxamide] came in with a Ki in data set [1] (CB1 (Ki ± SD)) of 716 ± 26 nM. Moreover, the CB1 trans/cis ratio in data set [1] is recorded as 0.83. Also, the “[3H]CP55950 displ at 10 μM (CB2)” value came to 61% in data set [2] (cis photoisomer (366 nm)) and 81% in data set [2] (trans photoisomer (454 nm)). The “cis form at photostationary state” value in data set [3] is “approximately 50%”.

As to `Cc1c(C(=O)NN2CCCCC2)nn(-c2ccc(Cl)cc2Cl)c1/N=N/c1ccc(Cl)cc1Cl` [9c, 1-(2,4-Dichlorophenyl)-5-[(E)-2-(2,4-dichlorophenyl)diazen-1-yl]-4-methyl-N-(piperidin-1-yl)-1H-pyrazole-3-carboxamide], the Ki in data set [1] (CB1 (Ki ± SD)) amounted to 358 ± 62 nM. Also, the CB1 trans/cis ratio in data set [1] turned out to be 1.11. The figures for the “[3H]CP55950 displ at 10 μM (CB2)” value in data set [2] (cis photoisomer (366 nm)) and in data set [2] (trans photoisomer (454 nm)) were 55% and 62%, respectively. For the same compound, the “cis form at photostationary state” value in data set [3] is on record as “approximately 50%”. Moreover, in data set [3] (after being stored in the dark for 2 h), the “reversal in the photoconversion” value was 45%.

On to `Cc1ccccc1/N=N/c1c(C)c(C(=O)NN2CCCCC2)nn1-c1ccc(Cl)cc1Cl` [9d, 1-(2,4-Dichlorophenyl)-4-methyl-5-[(1E)-2-(2-methylphenyl)diazen-1-yl]-N-(piperidin-1-yl)pyrazole-3-carboxamide], for which, in data set [1] (CB1 (Ki ± SD)), the Ki was 384 ± 40 nM. In data set [1], the CB1 trans/cis ratio was determined as 0.76. The “[3H]CP55950 displ at 10 μM (CB2)” value in data set [2] (cis photoisomer (366 nm)) was found to be 45%; in data set [2] (trans photoisomer (454 nm)), 68%.

Regarding `Cc1cccc(/N=N/c2c(C)c(C(=O)NN3CCCCC3)nn2-c2ccc(Cl)cc2Cl)c1` [9e, 1-(2,4-Dichlorophenyl)-4-methyl-5-[(1E)-2-(3-methylphenyl)diazen-1-yl]-N-(piperidin-1-yl)-1H-pyrazole-3-carboxamide], the affinity in data set [1] (CB1 (Ki ± SD)) corresponds to a Ki of 679 ± 160 nM. Also, the CB1 trans/cis ratio in data set [1] was found to be 0.60. Also, the “[3H]CP55950 displ at 10 μM (CB2)” value is reported as 46% in data set [2] (cis photoisomer (366 nm)) and 65% in data set [2] (trans photoisomer (454 nm)).

Regarding `Cc1c(/N=N/c2ccccc2)nn(-c2ccc(Cl)cc2Cl)c1-c1ccc(Cl)cc1` [14a, 5-(4-Chlorophenyl)-1-(2,4-dichlorophenyl)-4-methyl-3-[(E)-2-phenyldiazen-1-yl]-1H-pyrazole], the inhibitory constant (Ki) in data set [1] (CB1 (Ki ± SD)) stood at 249 ± 155 nM. In addition, the CB1 trans/cis ratio in data set [1] is on record as 2.16. In addition, the “[3H]CP55950 displ at 10 μM (CB2)” value is reported as 21% in data set [2] (cis photoisomer (366 nm)) and below 10% in data set [2] (trans photoisomer (454 nm)).

In data set [1] (CB1 (Ki ± SD)), `Cc1c(/N=N/c2cccc(Cl)c2Cl)nn(-c2ccc(Cl)cc2Cl)c1-c1ccc(Cl)cc1` [14b, 5-(4-Chlorophenyl)-1-(2,4-dichlorophenyl)-3-[(E)-2-(2,3-dichlorophenyl)diazen-1-yl]-4-methyl-1H-pyrazole] came in with a Ki of 195 ± 63 nM. Further, the “[3H]CP55950 displ at 10 μM (CB2)” value came to 60% in data set [2] (cis photoisomer (366 nm)) and 31% in data set [2] (trans photoisomer (454 nm)). Further, the “cis form at photostationary state” value in data set [3] is on record as “approximately 50%”.

For the compound `Cc1c(C(=O)NCc2ccc(/N=N/c3ccccc3)cc2)nn(-c2ccc(Cl)cc2Cl)c1-c1ccc(Cl)cc1` [16a, 5-(4-Chlorophenyl)-1-(2,4-dichlorophenyl)-4-methyl-N-((4-[(1E)-2-phenyldiazen-1-yl]phenyl)methyl)-1H-pyrazole-3-carboxamide], the Ki in data set [1] (CB1 (Ki ± SD)) stood at 29 ± 2.8 nM. Also, the Kb in data set [4] was around 85.3 nM. Moreover, the “[3H]CP55950 displ at 10 μM (CB2)” value in data set [2] (cis photoisomer (366 nm)) and in data set [2] (trans photoisomer (454 nm)) was below 10% in each case. The thermal stability in data set [3] (buffer pH 7.4, 37 °C) is reported as above 3 h.

For `Cc1c(C(=O)NCc2cccc(/N=N/c3ccccc3)c2)nn(-c2ccc(Cl)cc2Cl)c1-c1ccc(Cl)cc1` [16b, 5-(4-Chlorophenyl)-1-(2,4-dichlorophenyl)-4-methyl-N-((3-[(1E)-2-phenyldiazen-1-yl]phenyl)methyl)pyrazole-3-carboxamide], the CB1 trans/cis ratio in data set [1] is reported as 1.23. Besides, in data set [1] (read-out: CB1 (Ki ± SD)), the inhibition constant Ki was found to be 311 ± 196 nM. Also, the “[3H]CP55950 displ at 10 μM (CB2)” value was below 10% in data set [2] (cis photoisomer (366 nm)) and 14% in data set [2] (trans photoisomer (454 nm)).

In the case of `Cc1c(C(=O)NCc2ccccc2/N=N/c2ccccc2)nn(-c2ccc(Cl)cc2Cl)c1-c1ccc(Cl)cc1` [16c, 5-(4-Chlorophenyl)-1-(2,4-dichlorophenyl)-4-methyl-N-((2-[(1E)-2-phenyldiazen-1-yl]phenyl)methyl)-1H-pyrazole-3-carboxamide], in data set [1], the CB1 trans/cis ratio came to 1.58. The Ki in data set [1] (read-out: CB1 (Ki ± SD)) stood at 142 ± 28 nM. Moreover, the “[3H]CP55950 displ at 10 μM (CB2)” value in data set [2] (cis photoisomer (366 nm)) was determined as 14%; in data set [2] (trans photoisomer (454 nm)), 46%.

`Cc1c(C(=O)NCc2ccc(/N=N/c3ccc4c(c3)COC4)cc2)nn(-c2ccc(Cl)cc2Cl)c1-c1ccc(Cl)cc1` [16d, 5-(4-Chlorophenyl)-1-(2,4-dichlorophenyl)-N-((4-[(1E)-2-(1,3-dihydro-2-benzofuran-5-yl)diazen-1-yl]phenyl)methyl)-4-methyl-1H-pyrazole-3-carboxamide] gave a Ki in data set [1] (CB1 (Ki ± SD)) of 221 ± 109 nM. For the same compound, the CB1 trans/cis ratio in data set [1] is listed as 2.72. Further, the “[3H]CP55950 displ at 10 μM (CB2)” value in data set [2] (cis photoisomer (366 nm)) is reported as below 10%; in data set [2] (trans photoisomer (454 nm)) it was 32%.

With `Cc1c(C(=O)NN2CCCCC2)nn(-c2ccc(Cl)cc2Cl)c1-c1ccc(Cl)cc1` [rimonabant, reference compound], the “[3H]CP55950 displ at 10 μM (CB2)” value in data set [2] (reference compound, no photoisomer) is recorded as below 10%.
